ChEMBL document CHEMBL4311987, “Discovery of novel allosteric site and covalent inhibitors of FBPase with potent hypoglycemic effects” (Eur J Med Chem, 2019)
Activity calls are given as the source filed them. The rule behind the calls is not given here.

Experiments:
Homo sapiens [1] = organism: Homo sapiens; assay: Selectivity index, ratio of IC50 for human FBPase Y258A mutant expressed in Escherichia coli BL21 (DE3) to IC50 for human FBPase expressed in Escherichia coli BL21 (DE3)
In short: (§1)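 IC50 values for each FBPase point mutant and for wild-type human FBPase came from the same malachite-green assay. The index is mutant IC50 divided by wild-type IC50.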

[2] = target: T1, Fructose-1,6-bisphosphatase 1 (Homo sapiens) (UniProt P09467); assay: Binding affinity to human FBPase expressed in Escherichia coli BL21 (DE3) incubated for 2 hrs by LC-MS analysis
T1 sequence (whole entry): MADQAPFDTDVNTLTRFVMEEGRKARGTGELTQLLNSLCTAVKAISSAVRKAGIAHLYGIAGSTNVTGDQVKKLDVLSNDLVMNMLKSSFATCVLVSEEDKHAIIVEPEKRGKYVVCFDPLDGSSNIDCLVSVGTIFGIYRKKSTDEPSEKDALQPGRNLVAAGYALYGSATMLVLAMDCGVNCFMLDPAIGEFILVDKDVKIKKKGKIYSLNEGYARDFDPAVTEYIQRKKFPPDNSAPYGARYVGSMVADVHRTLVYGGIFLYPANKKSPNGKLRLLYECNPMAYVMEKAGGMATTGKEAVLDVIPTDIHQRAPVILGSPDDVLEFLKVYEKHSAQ

[3] = target: T1, Fructose-1,6-bisphosphatase 1 (Homo sapiens); assay: Inhibition of human FBPase expressed in Escherichia coli BL21 (DE3) at 10 times of IC50 using FBP as substrate incubated for 30 to 180 mins mins by malachite green dye based spectrophotometry
In short: (§2)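 Activity was started with 0.4 mM FBP and 0.8 mM Mg2+. Reactions were stopped with 1 M perchloric acid at 30, 60, 90, 120, 150 and 180 min, and phosphate was then detected by malachite green.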

[4] = target: T1, Fructose-1,6-bisphosphatase 1 (Homo sapiens); assay: Reversible inhibition of human FBPase expressed in Escherichia coli BL21 (DE3) at 20 times diluted IC50 using FBP as substrate preincubated for 30 to 180 mins followed by 20 fold compound dilution by malachite green dye based spectrophotometry; in short: as §2
[5] = target: Fructose-1,6-bisphosphatase 1 (Homo sapiens, UniProt P09467, D128A); assay: Inhibition of human FBPase D127A mutant expressed in Escherichia coli BL21 (DE3) using FBP as substrate incubated for 5 mins by malachite green dye based spectrophotometry
Fructose-1,6-bisphosphatase 1 (Homo sapiens, UniProt P09467, D128A), sequence (P09467 2-338 D128A limits assumed): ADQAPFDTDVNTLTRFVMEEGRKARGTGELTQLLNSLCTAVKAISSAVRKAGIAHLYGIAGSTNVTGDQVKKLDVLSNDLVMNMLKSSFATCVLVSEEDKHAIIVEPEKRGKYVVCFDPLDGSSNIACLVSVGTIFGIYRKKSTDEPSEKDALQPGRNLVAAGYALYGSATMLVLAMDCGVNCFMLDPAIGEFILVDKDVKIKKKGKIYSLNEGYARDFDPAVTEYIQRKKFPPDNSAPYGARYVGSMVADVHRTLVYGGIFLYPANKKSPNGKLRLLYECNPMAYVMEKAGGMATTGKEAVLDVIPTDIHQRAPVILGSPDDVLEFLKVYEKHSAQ
In short: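 Recombinant human FBPase (wild type or point mutants) was expressed in E. coli BL21 (DE3), purified and stored in 50% glycerol at -20 °C. Reactions ran 5 min at 37 °C, and released phosphate was read by malachite green.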

[6] = target: T1, Fructose-1,6-bisphosphatase 1 (Homo sapiens); assay: Competitive inhibition of human FBPase expressed in Escherichia coli BL21 (DE3) using FBP as substrate incubated for 5 mins in presence of Mg2+ by malachite green dye based spectrophotometry
In short: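 Malachite-green phosphate readout of human FBPase (300 nM, E. coli-expressed) in 50 mM Tris-HCl pH 7.4 with 0.4 mM FBP, 5 min at 37 °C. Compound concentration was varied at fixed Mg2+ levels, with Mg2+ raised from 1 mM to 10 mM, to assess competition with Mg2+.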

Homo sapiens [7] = organism: Homo sapiens; assay: Selectivity index, ratio of IC50 for human FBPase D127A mutant expressed in Escherichia coli BL21 (DE3) to IC50 for human FBPase expressed in Escherichia coli BL21 (DE3); in short: as §1
Hepatocyte [8] = assay: Inhibition of lipid accumulation in C57BLKS rat Primary hepatocytes assessed as reduction in insulin and glucose-induced TG level at 100 uM incubated for 24 hrs; format: functional, cell-based
In short: (§3)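 After overnight culture in DMEM, rat primary hepatocytes pretreated with compounds, then held in 25 mM glucose plus 500 nM insulin for 24 h to induce lipid accumulation. Triglyceride and total cholesterol measured with assay kits and normalized to BCA protein. Means ± SEM of four independent experiments.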

Hepatocyte [9] = assay: Inhibition of glucose production in C57BLKS rat Primary hepatocytes incubated for 3 hrs by glucose assay kit method; format: functional, cell-based
In short: (§4)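 Rat primary hepatocytes cultured overnight in DMEM/10% FBS, then pretreated with compounds for 3 h in fresh medium. Switched to glucose-free DMEM with 2 mM sodium pyruvate, 20 mM sodium lactate and compound for 3 h. Medium glucose measured with a kit and normalized to BCA protein. Pathological arm adds 1 µM dexamethasone plus 200 µM cAMP for 3 h. Means ± SEM, n=4.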

Hepatocyte [10] = assay: Inhibition of lipid accumulation in C57BLKS rat Primary hepatocytes assessed as reduction in insulin and glucose-induced TG level at 10 uM incubated for 24 hrs; format: functional, cell-based; in short: as §3
Hepatocyte [11] = assay: Inhibition of lipid accumulation in C57BLKS rat Primary hepatocytes assessed as reduction in insulin and glucose-induced TC level at 10 uM incubated for 24 hrs; format: functional, cell-based; in short: as §3
[12] = Acute toxicity in C57BL/6 mouse assessed as mortality at 600 mg/kg, po observed for 14 days; format: organism-based; conditions: in vivo, 336 h
In short: (§5)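 Sixteen male C57BL/6 mice, 8 weeks old, were randomised into two groups. Each group got a single oral dose on day 1, either vehicle or 600 mg/kg. Animals were watched for 14 days for mortality, body-weight loss and allergic reactions, against controls.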

Hepatocyte [13] = assay: Inhibition of glucose production in cAMP and Dex pre-treated C57BLKS rat Primary hepatocytes at 100 uM incubated for 3 hrs by glucose assay kit method; format: functional; in short: as §4
[14] = Acute toxicity in C57BL/6 mouse assessed as allergic action at 600 mg/kg, po observed for 14 days; format: organism-based; conditions: in vivo, 336 h; in short: as §5
Hepatocyte [15] = assay: Cytotoxicity against C57BLKS rat Primary hepatocytes assessed as cell viability by measuring cellular protein level at 10 to 300 uM by bicinchoninic acid method; format: cell-based
In short: (§6)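 Primary hepatocytes isolated from rat, cultured overnight in DMEM with 10% FBS, then exposed to compounds. Cellular protein per group measured by bicinchoninic acid (BCA) method as a viability control. The same protein values serve to normalize glucose, TG and TC contents. Pathological stimulation where applicable: 1 µM dexamethasone plus 200 µM cAMP, or 25 mM glucose plus 500 nM insulin for 24 h. Means ± SEM, four independent experiments.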

Hepatocyte [16] = assay: Cytotoxicity against C57BLKS rat Primary hepatocytes assessed as cell viability by measuring cellular protein level at 10 to 100 uM in presence of cAMP and Dex by bicinchoninic acid method; format: cell-based; in short: as §6
Hepatocyte [17] = assay: Cytotoxicity against C57BLKS rat Primary hepatocytes assessed as cell viability by measuring cellular protein level at 25 to 100 uM in presence of insulin and glucose by bicinchoninic acid method; format: cell-based; in short: as §6
Hepatocyte [18] = assay: Inhibition of lipid accumulation in C57BLKS rat Primary hepatocytes assessed as reduction in insulin and glucose-induced TC level incubated for 24 hrs; format: functional, cell-based; in short: as §3
Hepatocyte [19] = assay: Inhibition of glucose production in cAMP and Dex pre-treated C57BLKS rat Primary hepatocytes incubated for 3 hrs by glucose assay kit method; format: functional, cell-based; in short: as §4
[20] = Cytotoxicity against C57BLKS rat Primary hepatocytes assessed as cell viability incubated for 6 hrs by SRB assay; format: cell-based, Hepatocyte; conditions: read-out: Activity
In short: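 Rat primary hepatocytes under physiological conditions exposed to compounds for 6 h. Viability read by sulforhodamine B staining. Means ± SEM of four independent experiments.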

Hepatocyte [21] = assay: Inhibition of glucose production in C57BLKS rat Primary hepatocytes at 400 uM incubated for 3 hrs by glucose assay kit method relative to control; format: functional; in short: as §4
[22] = target: T2, Fructose-1,6-bisphosphatase 1 (Homo sapiens, UniProt P09467); assay: Binding affinity to human FBPase expressed in Escherichia coli BL21 (DE3) assessed as dissociation constant at 100 uM by UV-visible spectroscopy
T2 sequence (P09467 whole entry): T1 sequence (whole entry)

SMILES	Ratio IC50 (Homo sapiens [1])	Activity [2]	inhibition [3]	inhibition [4]	IC50 [5]	inhibition [6]	Ratio IC50 (Homo sapiens [7])	further results
O=[N+]([O-])/C=C/c1cccc(F)c1	19	Active	100%	Active	4 µM	Active	13	–
CCOC(=O)C(C)(C)Oc1ccc(F)c(/C=C/[N+](=O)[O-])c1	4.8	–	–	–	–	–	–	inhibition (Hepatocyte [8]): inactive; inhibition (Hepatocyte [9]): Dose-dependent effect; inhibition (Hepatocyte [10]): Active; inhibition (Hepatocyte [11]): Active; Activity [12]: Non-Toxic; inhibition at 100 µM (Hepatocyte [13]): 95%; Activity [14]: Non-Toxic; Activity (Hepatocyte [15]): Non-Toxic; Activity (Hepatocyte [16]): Non-Toxic; Activity (Hepatocyte [17]): Non-Toxic; inhibition (Hepatocyte [18]): Dose-dependent effect; inhibition (Hepatocyte [19]): Dose-dependent effect; viability at 6 h [20]: > 80%; inhibition at 400 µM (Hepatocyte [21]): 90%
N#Cc1ccc(/C=C/[N+](=O)[O-])cc1	4.2	Active	100%	Active	2 µM	Active	5.7	Kd [22]: 54 µM
